# Tests used:
# Type in all cases: functional
# [1] = tested on: U-251; assay: Cytotoxicity against human U251 cells after 48 hrs by SRB assay; conditions: U-251, 48 h; for CC50: read-out: LC50 (the source's name)
# In short: (§1)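 NCI 60-cell screen. Cells grew 24 h (37 °C, 5% CO2) before compound was added. Compounds were in DMSO and diluted in medium with gentamicin, then tested at five levels (100, 10, 1.0, 0.1, 0.01 µM) with 48 h continuous exposure. Adherent cells were fixed with TCA (10% final) and stained with 0.4% SRB, absorbance read at 515 nm. A time-zero plate was included. LC50 is the concentration giving 50% loss of protein relative to time zero.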
# [2] = tested on: HT-29; assay: Cytotoxicity against human HT-29 cells after 48 hrs by SRB assay; conditions: HT-29, 48 h
# In short: (§2)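 NCI 60-cell-line screen. Cells preincubated 24 h at 37 °C, 5% CO2; time-zero plates TCA-fixed. Compounds dissolved in DMSO and tested at five concentrations (100, 10, 1.0, 0.1, 0.01 µM) for 48 h continuous exposure. Adherent cells fixed with cold TCA (10% final), then SRB stained; absorbance at 515 nm. GI50, TGI and LC50 calculated from growth relative to time-zero and untreated controls.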
# [3] = tested on: CAKI-1; assay: Cytotoxicity against human Caki1 cells after 48 hrs by SRB assay; conditions: CAKI-1, 48 h; in short: as §2
# [4] = tested on: PC-3; assay: Cytotoxicity against human PC3 cells after 48 hrs by SRB assay; conditions: PC-3, 48 h; in short: as §2
# [5] = tested on: SK-OV-3; assay: Cytotoxicity against human SKOV3 cells after 48 hrs by SRB assay; conditions: SK-OV-3, 48 h; in short: as §2
# [6] = tested on: UACC-257; assay: Cytotoxicity against human UACC257 cells after 48 hrs by SRB assay; conditions: UACC-257, 48 h; in short: as §1
# [7] = tested on: MDA-MB-468; assay: Cytotoxicity against human MDA-MB-468 cells after 48 hrs by SRB assay; conditions: MDA-MB-468, 48 h; in short: as §2
# [8] = tested on: 786-0; assay: Cytotoxicity against human 786-0 cells after 48 hrs by SRB assay; conditions: 786-0, 48 h; in short: as §2
# [9] = tested on: MOLT-4; assay: Cytotoxicity against human MOLT4 cells after 48 hrs by SRB assay; conditions: MOLT-4, 48 h; in short: as §2
# [10] = tested on: LOX IMVI; assay: Cytotoxicity against human LOXIMVI cells after 48 hrs by SRB assay; in short: as §2
# [11] = tested on: SR; assay: Cytotoxicity against human SR cells after 48 hrs by SRB assay; in short: as §1
# [12] = tested on: RXF 393; assay: Cytotoxicity against human RXF393 cells after 48 hrs by SRB assay; conditions: RXF 393, 48 h; in short: as §2
# [13] = tested on: NCI-H23; assay: Cytotoxicity against human NCI-H23 cells after 48 hrs by SRB assay; conditions: NCI-H23, 48 h; for CC50: read-out: LC50 (the source's name); in short: as §2
# [14] = tested on: UACC-62; assay: Cytotoxicity against human UACC62 cells after 48 hrs by SRB assay; conditions: UACC-62, 48 h; for CC50: read-out: LC50 (the source's name); in short: as §1
# [15] = tested on: A549; assay: Cytotoxicity against human A549/ATCC cells after 48 hrs by SRB assay; conditions: A549, 48 h; for CC50: read-out: LC50 (the source's name); in short: as §2
# [16] = tested on: MDA-MB-231; assay: Cytotoxicity against human MDA-MB-231 cells after 48 hrs by SRB assay; conditions: MDA-MB-231, 48 h; in short: as §2
# [17] = tested on: SW-620; assay: Cytotoxicity against human SW620 cells after 48 hrs by SRB assay; conditions: SW-620, 48 h; in short: as §1
# [18] = tested on: HCT-15; assay: Cytotoxicity against human HCT15 cells after 48 hrs by SRB assay; conditions: HCT-15, 48 h; in short: as §2
# [19] = tested on: DU-145; assay: Cytotoxicity against human DU145 cells after 48 hrs by SRB assay; conditions: DU-145, 48 h; in short: as §2
# [20] = tested on: IGROV-1; assay: Cytotoxicity against human IGROV1 cells after 48 hrs by SRB assay; conditions: IGROV-1, 48 h; in short: as §2
# [21] = tested on: TK-10; assay: Cytotoxicity against human TK10 cells after 48 hrs by SRB assay; conditions: TK-10, 48 h; in short: as §1
# [22] = tested on: SNB-75; assay: Cytotoxicity against human SNB75 cells after 48 hrs by SRB assay; conditions: SNB-75, 48 h; in short: as §1
# [23] = tested on: BT-549; assay: Cytotoxicity against human BT549 cells after 48 hrs by SRB assay; conditions: BT-549, 48 h; in short: as §2
# [24] = tested on: HL-60(TB); assay: Cytotoxicity against human HL-60(TB) cells after 48 hrs by SRB assay; conditions: HL-60, 48 h; for CC50: read-out: LC50 (the source's name); in short: as §2
# [25] = tested on: OVCAR-4; assay: Cytotoxicity against human OVCAR4 cells after 48 hrs by SRB assay; conditions: OVCAR-4, 48 h; in short: as §2
# [26] = tested on: CCRF-CEM; assay: Cytotoxicity against human CCRF-CEM cells after 48 hrs by SRB assay; in short: as §2
# [27] = tested on: COLO 205; assay: Cytotoxicity against human COLO205 cells after 48 hrs by SRB assay; conditions: COLO 205, 48 h; in short: as §2
# [28] = tested on: SF-295; assay: Cytotoxicity against human SF295 cells after 48 hrs by SRB assay; conditions: SF-295, 48 h; in short: as §2
# [29] = tested on: M14; assay: Cytotoxicity against human M14 cells after 48 hrs by SRB assay; conditions: M14, 48 h; for CC50: read-out: LC50 (the source's name); in short: as §2
# [30] = tested on: SF-539; assay: Cytotoxicity against human SF539 cells after 48 hrs by SRB assay; conditions: SF-539, 48 h; for CC50: read-out: LC50 (the source's name); in short: as §2
# [31] = tested on: A498; assay: Cytotoxicity against human A498 cells after 48 hrs by SRB assay; conditions: A498, 48 h; for CC50: read-out: LC50 (the source's name); in short: as §2
# [32] = tested on: NCI/ADR-RES; assay: Cytotoxicity against human NCI/ADR-RES cells after 48 hrs by SRB assay; conditions: for CC50: read-out: LC50 (the source's name); in short: as §2
# [33] = tested on: KM12; assay: Cytotoxicity against human KM12 cells after 48 hrs by SRB assay; conditions: KM12, 48 h; in short: as §2
# [34] = tested on: Malme-3M; assay: Cytotoxicity against human MALME-3M cells after 48 hrs by SRB assay; in short: as §2
# [35] = tested on: UO-31; assay: Cytotoxicity against human UO31 cells after 48 hrs by SRB assay; conditions: UO-31, 48 h; in short: as §1
# [36] = tested on: Hs-578T; assay: Cytotoxicity against human Hs578T cells after 48 hrs by SRB assay; in short: as §2
smiles,measurement,setting,value
O=CN1N=C(c2ccc(Nc3ccnc4cc(Cl)ccc34)cc2)CC1c1ccccc1 (centres undefined),GI50,[1],3.12 µM
same,CC50,[1],> 100 µM
same,GI50,[2],3.21 µM
same,LC50,[2],> 100 µM
same,GI50,[3],3.82 µM
same,LC50,[3],> 100 µM
same,GI50,[4],4.76 µM
same,LC50,[4],> 100 µM
same,GI50,[5],11.3 µM
same,LC50 (concentration killing 50% of cells),[5],> 100 µM
same,GI50,[6],10.1 µM
same,LC50,[6],> 100 µM
same,GI50,[7],0.98 µM
same,LC50,[7],10 µM
same,GI50,[8],3.36 µM
same,LC50,[8],98.4 µM
same,GI50,[9],2.28 µM
same,LC50,[9],> 100 µM
same,GI50,[10],1.61 µM
same,LC50,[10],6.88 µM
same,GI50,[11],1.77 µM
same,LC50,[11],> 100 µM
same,GI50,[12],2.2 µM
same,LC50 (concentration killing 50% of cells),[12],> 100 µM
same,GI50,[13],3.64 µM
same,CC50,[13],> 100 µM
same,GI50,[14],1.55 µM
same,CC50,[14],17.4 µM
same,GI50,[15],4.05 µM
same,CC50,[15],> 100 µM
same,GI50,[16],2.43 µM
same,LC50 (concentration killing 50% of cells present at time zero),[16],> 100 µM
same,GI50,[17],2.73 µM
same,LC50,[17],68.7 µM
same,GI50,[18],2.54 µM
same,LC50 (concentration killing 50% of cells relative to time zero),[18],> 100 µM
same,GI50,[19],3.8 µM
same,LC50 (concentration killing 50% of cells),[19],> 100 µM
same,GI50,[20],9.36 µM
same,LC50 (concentration killing 50% of cells relative to time zero),[20],> 100 µM
same,GI50,[21],9.51 µM
same,LC50 (concentration giving 50% cell loss vs time zero),[21],> 100 µM
same,GI50,[22],5.03 µM
same,LC50 (50% net cell kill),[22],> 100 µM
same,GI50,[23],3.81 µM
same,LC50 (50% net cell kill vs time zero),[23],53.8 µM
same,GI50,[24],2.66 µM
same,CC50,[24],72.5 µM
same,GI50,[25],3.88 µM
same,LC50,[25],> 100 µM
same,GI50,[26],2.51 µM
same,LC50 (concentration killing 50% of cells relative to time zero),[26],> 100 µM
same,GI50,[27],2.21 µM
same,LC50,[27],> 100 µM
same,GI50,[28],2.41 µM
same,LC50,[28],> 100 µM
same,GI50,[29],4.12 µM
same,CC50,[29],> 100 µM
same,GI50,[30],4.57 µM
same,CC50,[30],99.2 µM
same,GI50,[31],1.3 µM
same,CC50,[31],> 100 µM
same,GI50,[32],2.69 µM
same,CC50,[32],> 100 µM
same,GI50,[33],3.41 µM
same,LC50 (concentration killing 50% of cells),[33],> 100 µM
same,GI50,[34],4.21 µM
same,LC50,[34],> 100 µM
same,GI50,[35],3.81 µM
same,LC50,[35],> 100 µM
same,GI50,[36],3.77 µM
same,LC50 (50% net cell kill),[36],> 100 µM
COc1cc(C2CC(c3ccc(Nc4ccnc5cc(Cl)ccc45)cc3)=NN2C=O)cc(OC)c1OC (centres undefined),GI50,[1],2.06 µM
same,CC50,[1],19.4 µM
same,GI50,[2],2.83 µM
same,LC50,[2],> 100 µM
same,GI50,[3],5.47 µM
same,LC50,[3],> 100 µM
same,GI50,[4],11.7 µM
same,LC50,[4],> 100 µM
same,GI50,[5],3.36 µM
same,LC50 (concentration killing 50% of cells),[5],55.8 µM
same,GI50,[6],2.84 µM
same,LC50,[6],55.4 µM
same,GI50,[7],1.83 µM
same,LC50,[7],40.9 µM
same,GI50,[8],2.31 µM
same,LC50,[8],9.93 µM
same,GI50,[9],3.36 µM
same,LC50,[9],> 100 µM
same,GI50,[10],1.89 µM
same,LC50,[10],7.83 µM
same,GI50,[11],2.58 µM
same,LC50,[11],> 100 µM
same,GI50,[12],2.22 µM
same,LC50 (concentration killing 50% of cells),[12],> 100 µM
same,GI50,[13],20.4 µM
same,CC50,[13],> 100 µM
same,GI50,[14],2.2 µM
same,CC50,[14],59.3 µM
same,GI50,[15],6.9 µM
same,CC50,[15],> 100 µM
same,GI50,[16],4.39 µM
same,LC50 (concentration killing 50% of cells present at time zero),[16],> 100 µM
same,GI50,[17],3.49 µM
same,LC50,[17],> 100 µM
same,GI50,[18],3.56 µM
same,LC50 (concentration killing 50% of cells relative to time zero),[18],> 100 µM
same,GI50,[19],6.63 µM
same,LC50 (concentration killing 50% of cells),[19],> 100 µM
same,GI50,[20],22.3 µM
same,LC50 (concentration killing 50% of cells relative to time zero),[20],> 100 µM
same,GI50,[21],3.09 µM
same,LC50 (concentration giving 50% cell loss vs time zero),[21],38.6 µM
same,GI50,[22],5.19 µM
same,LC50 (50% net cell kill),[22],> 100 µM
same,GI50,[23],1.91 µM
same,LC50 (50% net cell kill vs time zero),[23],8.23 µM
same,GI50,[24],2.53 µM
same,CC50,[24],75.8 µM
same,GI50,[25],3.19 µM
same,LC50,[25],> 100 µM
same,GI50,[26],1.82 µM
same,LC50 (concentration killing 50% of cells relative to time zero),[26],> 100 µM
same,GI50,[27],3.73 µM
same,LC50,[27],> 100 µM
same,GI50,[28],5.63 µM
same,LC50,[28],> 100 µM
same,GI50,[29],3.75 µM
same,CC50,[29],48.3 µM
same,GI50,[30],2.75 µM
same,CC50,[30],37.6 µM
same,GI50,[31],15.3 µM
same,CC50,[31],> 100 µM
same,GI50,[32],7.88 µM
same,CC50,[32],> 100 µM
same,GI50,[33],5.87 µM
same,LC50 (concentration killing 50% of cells),[33],> 100 µM
same,GI50,[34],3.2 µM
same,LC50,[34],> 100 µM
same,GI50,[35],4.96 µM
same,LC50,[35],67.5 µM
same,GI50,[36],3.24 µM
same,LC50 (50% net cell kill),[36],> 100 µM
